NR2E3 ag-1 – inhibitors of NR2E3-RetCOR corepressor binding, primary screen, NR2E3 agonist project, biochemical, TR-FRET, GST-NR2E3, biotin-RetCOR; hit rate 0.12% among 320,000; Photoreceptor-specific nuclear receptor (Homo sapiens), Q9Y5X4; inhibition of corepressor binding, % at 4.78 µM; AID 2300, 2010; 1536-well;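 active = percent inhibition above the cutoff of mean plus 3 SD of all tested compounds, set per screening campaign, cut at about 20% in these data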;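 also: 0% = DMSO wells and 100% = biotin wells as full block of FRET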
Target sequence (Q9Y5X4 whole entry, looked up): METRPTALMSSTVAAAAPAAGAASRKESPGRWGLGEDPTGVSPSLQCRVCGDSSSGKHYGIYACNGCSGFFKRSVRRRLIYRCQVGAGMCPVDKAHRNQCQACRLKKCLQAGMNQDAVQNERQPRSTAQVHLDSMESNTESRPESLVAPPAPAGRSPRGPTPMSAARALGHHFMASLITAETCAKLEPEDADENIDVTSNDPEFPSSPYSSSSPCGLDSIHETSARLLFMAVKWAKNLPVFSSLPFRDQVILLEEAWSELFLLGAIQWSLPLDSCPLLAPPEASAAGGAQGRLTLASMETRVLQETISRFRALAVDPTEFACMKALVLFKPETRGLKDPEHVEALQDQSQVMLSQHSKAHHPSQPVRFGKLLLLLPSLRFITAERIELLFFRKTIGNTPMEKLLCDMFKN
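Assay system: NR2E3–RetCOR corepressor complex. Quantity: 1.35 nM GST-NR2E3. Buffer or medium: pH 7.5 Tris-based buffer. Reagent: biotinylated RetCOR corepressor at 7 nM final. Schedule: 5 h at 4 °C. Detection: TR-FRET, emission read at 617 and 671 nm. Replicates: one well per compound, singlicate testing.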
NR2E3 ag-2 – NR2E3 agonists in two-hybrid cells, primary screen, cell-based, luminescence, CHO-S, Gal4-NCOR/VP16-NR2E3; Photoreceptor-specific nuclear receptor (Homo sapiens), Q9Y5X4; luciferase; inhibition of corepressor binding, % at 3.98 µM; hit rate 0.35% among 360,000; AID 602229, 2012;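 active = inhibition above the mean of all tested compounds plus 3 SD, cut at about 70% in these data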;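 also: 0% = DMSO with NR2E3 transfected cells and 100% = cells lacking NR2E3 construct; higher means lower luciferase signal from less NR2E3 corepressor binding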
NadD block – inhibitors of S. aureus NadD, primary screen, biochemical, colorimetric, uHTS. purified NadD enzyme, colorimetric absorbance read-out. hit rate 0.78% among 360,000. inhibition, % at 20 µM. AID 602399, 2012; in the data active = inhibition above about 26%
MsrA inh – bovine MsrA enzyme inhibitors, primary screen, biochemical, absorbance, HTS. Methionine sulfoxide reductase A (Bos taurus). purified bovine MsrA, absorbance read-out. inhibition, % at 15.5 µM. hit rate 0.75% among 360,000. AID 651718, 2012;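 also: 0% = vehicle wells with enzyme and 100% = reference inhibitor wells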
bovine MsrA act – bovine MsrA enzyme activators, primary screen, biochemical, absorbance, HTS | activation, % at 10.6 µM | purified bovine MsrA, absorbance read-out | Methionine sulfoxide reductase A (Bos taurus) | hit rate 0.3% among 360,000; in the data active = activation above about 7.5%;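 also: 0% = vehicle and 100% = reference activator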
GalR3 antag – GalR3 antagonists in HEK293 cells, primary screen, cell-based, fluorescence readout; Galanin receptor type 3 (Homo sapiens), O60755; HEK293 GalR3-CNG cAMP membrane potential fluorescence; galR3 body fused to GalR1 C-terminus; inhibition, % at 3 µM; hit rate 0.44% among 360,000;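 active = inhibition above the screen-wide average plus 3 SD, cut at about 13% in these data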;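 also: forskolin and galanin both at EC90 stimulate the cells; cAMP rise reported by CNG channel membrane potential dye signal; 0% = forskolin plus galanin with DMSO and 100% = forskolin alone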
Target sequence (O60755 1-299 limits assumed): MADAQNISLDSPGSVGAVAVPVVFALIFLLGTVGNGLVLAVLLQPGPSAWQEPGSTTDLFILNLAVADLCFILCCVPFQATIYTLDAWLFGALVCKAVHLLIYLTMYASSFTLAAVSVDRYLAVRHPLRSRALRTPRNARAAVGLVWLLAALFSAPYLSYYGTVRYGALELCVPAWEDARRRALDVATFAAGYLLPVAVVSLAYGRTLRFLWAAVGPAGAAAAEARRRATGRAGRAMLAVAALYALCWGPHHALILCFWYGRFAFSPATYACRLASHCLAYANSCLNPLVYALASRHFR
MsrA conf – bovine MsrA inhibitors, retest, confirmation, biochemical, absorbance, HTS | purified bovine MsrA, absorbance read-out | shares compounds with MsrA inh | hit rate 41% among 2,300 | inhibition, % at 15.5 µM;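 also: coupled to thioredoxin reductase with NADPH and selenocystamine and DMSO as substrate; 0% = vehicle only and 100% = full effect of reference inhibitor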
The depositor's hits bear a star; · = no result shown. An excerpt weighted towards active compounds, which were near 2.5% of everything screened. Rule as the data show it, unless noted: active = inhibition above about 4.5%; inactive = the rest.

SMILES | NR2E3 ag-1 | NR2E3 ag-2 | NadD block | MsrA inh | bovine MsrA act | GalR3 antag | MsrA conf
Cc1cc(C(=O)NC2CCCc3c2cnn3-c2cccc(C)c2C)no1 (stereo not given) | -1 | 12 | 2 | -1 | -5 | -4 | ·
Cc1ccc(-n2c(N)c(C#N)c(-c3ccccc3)c(C#N)c2=O)cc1 | -4 | -3 | -5 | 4.9* | -5 | 7 | 2
O=C(N=Nc1c(O)[nH]c2ccccc12)c1ccc(CN2CCOCC2)cc1 | -3 | -30 | -7 | 6.1* | 2 | 1 | 3
COc1cc(/C=N/NC(=O)c2cc(-c3cccs3)nc3ccccc23)ccc1O | 2 | -37 | 14 | 4.9* | -4 | 2 | 4
c1ccc(-c2nnc(SCc3nc4ccccc4[nH]3)n2Cc2ccco2)cc1 | 2 | 0 | 6 | -1 | -3 | -5 | ·
COc1ccc(/C=C2\Oc3cc(OCC(=O)N4CCC[C@H]4C(=O)O)ccc3C2=O)c(OC)c1OC | -4 | 3 | 4 | 5.1* | -7 | -8 | 5.5*
COc1ccc(C(=O)OCC(=O)c2c(N)n(C)c(=O)n(C)c2=O)c(OC)c1OC | · | -33 | -2 | 1 | -2 | -3 | ·
COc1ccc(N(CC(=O)NCc2ccccn2)S(=O)(=O)c2ccccc2[N+](=O)[O-])c(OC)c1 | 3 | -5 | 3 | 0 | 0 | -4 | ·
COc1ccc(/C=N/NC(=S)Nc2c(C)n(C)n(-c3ccccc3)c2=O)cc1OC | -1 | -2 | 3 | 5.2* | 1 | -6 | 4
c1ccc(C2[C@H]3CN(CC4CCCCC4)[C@H](c4ccccc4)C34CC2(c2cccnc2)C4)cc1 (stereo not given in full) | 0 | 6 | 5 | -1 | -2 | -5 | ·
Cc1ccc2nc(/C(C#N)=C\c3ccc([N+](=O)[O-])o3)[nH]c2c1 | 4 | -10 | 8 | 0 | 4 | -6 | ·
Cc1nn(C)c(C)c1NC(=O)/C(C#N)=C\N(C)C | -3 | -13 | -10 | -1 | -3 | -6 | ·
CCCNC(=O)Cn1nc(C(F)(F)F)c2c1CCC2 | 2 | -4 | 2 | -1 | -3 | -6 | ·
COC(=O)c1c(C(=O)OC)c(-c2ccc(F)cc2)n2c1CSC2 | 0 | -21 | -3 | 5.6* | -3 | -13 | 2
CCOC(=O)c1ccc(Nc2c(OCC)c(=O)c2=O)cc1 | 0 | -15 | -4 | 5.9* | -7 | -1 | 3
Cc1cc(N2CCN(C)CC2)nc2ccc(NC(=O)c3cccnc3Cl)cc12 | 0 | -8 | -6 | 2 | -7 | -2 | ·
Cc1cc2ccccn2c1C(=O)Nc1ccccc1 | -6 | -43 | 6 | 5.1* | -5 | -3 | 2
O=C(N/N=C/c1ccco1)c1cc2ccccc2o1 | 0 | -23 | -2 | 6.0* | -6 | -2 | 7.6*
Cn1cnc([N+](=O)[O-])c1S(=O)(=O)Oc1ccc(Cl)cc1 | · | -17 | -8 | 23* | -1 | 1 | 13*
O=C(O)COc1ccccc1/C=N/Nc1ccc(S(=O)(=O)Nc2ccc(Cl)cc2)cc1[N+](=O)[O-] | 2 | -54 | 26 | 4 | -2 | -7 | ·
O=C(N/N=C/C(Br)=C/c1ccccc1)c1cnccn1 | -3 | -17 | -7 | 6.3* | -6 | -6 | 4.6*
COc1cccc2cc(-c3csc(CCn4nc(C)cc4C)n3)c(=O)oc12 | 1 | -26 | 11 | 5.5* | -9 | 0 | 2
CS(=O)(=O)Nc1ccc(Br)cc1 | · | -5 | 4 | -1 | -4 | -6 | ·
O=C1c2ccccc2C(=O)c2c1ccc1c(=O)n(-c3ccccc3)[nH]c21 | -5 | -63 | 8 | 1 | -7 | 3 | ·
O=C1C(=O)N(CCN2CCOCC2)C(c2ccccc2)/C1=C(\O)c1ccc2c(c1)OCCO2 (stereo not given) | 11 | -12 | 2 | 1 | -2 | -1 | ·
SMILES | NR2E3 ag-1 | NR2E3 ag-2 | NadD block | MsrA inh | bovine MsrA act | GalR3 antag | MsrA conf
COc1ccc(N2C(=O)CSC2c2cccc(F)c2)cc1 (stereo not given) | -3 | -42 | -1 | -2 | -1 | -12 | ·
O=[N+]([O-])c1ccc(Nc2ccccn2)c([N+](=O)[O-])c1 | 5 | 19 | 4 | 5.3* | -13 | -6 | 4
CCCCCCOc1ccc(/C=N/NC(=O)C2CC2)cc1 | · | -7 | -2 | -1 | -3 | -1 | ·
Cc1ccccc1-c1c(C)oc2cc(O)ccc2c1=O | 6 | 11 | -1 | 4.9* | -6 | -7 | 2
COc1ccc(CCNC(=O)c2cccc(S(=O)(=O)N3CCCC3)c2)cc1OC | 0 | 1 | -5 | 0 | -2 | -5 | ·
O=C1N[C@@H](Cc2ccccc2)COC(=O)[C@@H](Cc2ccc(F)cc2)CC/C=C/C[C@H]1CC(=O)N(CCO)Cc1ccccc1 | · | 28 | -4 | -1 | -3 | -8 | ·
Cc1c(NC(=S)N/N=C/C=C/c2ccc([N+](=O)[O-])cc2)c(=O)n(-c2ccccc2)n1C | 5 | 1 | 9 | 9.8* | -3 | 2 | 4.9*
COc1cc(/C=N/NC(=O)c2nc3ccccn3c2C)cc(OC)c1O | 0 | 5 | -4 | 6.3* | -6 | 10 | 5.1*
Cc1cc(C(=O)NCc2cc(F)cc3c2OCOC3)nn1C | 4 | -19 | 1 | -1 | -2 | 0 | ·
CCCc1cc(=O)oc2c3c(cc(OCC(=O)N4CCC(C(=O)O)CC4)c12)OC(C)(C)CC3 | · | -23 | 1 | 5.0* | -3 | 1 | 1
OC[C@H]1O[C@@H](n2cnc3c(NCc4ccco4)ncnc32)[C@H](O)[C@@H]1O | · | 4 | 0 | -2 | -2 | -6 | ·
O=C(O)c1cccc(Cn2c(Cl)c(/C=N/NC(=O)c3ccco3)sc2=O)c1 | 1 | -22 | -2 | 7.0* | -6 | -1 | 7.4*
COC(=O)/C=C1\S/C(=N/N=C/c2ccco2)NC1=O | 0 | -12 | -2 | 4.7* | -4 | -5 | 4
NC(=O)c1ccccc1NC(=O)COc1ccc(Cl)cc1 | 0 | -73 | -9 | 0 | -5 | -8 | ·
CCCC1=[N+](CC(=O)c2ccccc2)CCn2c(C)ccc21 | 1 | 6 | -2 | 5.2* | -2 | -3 | 4.6*
CCOC(=O)c1cccc(-n2cccc2/C=C2\NC(=O)N(CC(=O)O)C2=O)c1 | · | -37 | -1 | 5.0* | -4 | -1 | 5
COc1cccc(/C=C2/SC(=O)N(C)C2=O)c1OCc1ccc(C(=O)O)cc1 | 0 | -1 | 1 | 3 | -6 | -4 | ·
CC(=O)OCC(=O)C1(O)CCC2C3CC(C)C4=CC(=O)C=CC4(C)C3(F)C(O)CC21C (stereo not given) | · | 30 | -3 | 0 | -2 | -6 | ·

Screening data deposited in PubChem by several laboratories.
